Assay outcomes as filed in PubChem.
This is a sample that favours compounds with a hit; in the whole collection about 1.6% have one here.
PKD1 inh = inhibitors of human PKD1 kinase, biochemical, fluorescence polarization | Serine/threonine-protein kinase D1 (Homo sapiens), Q15139 | PKD1 kinase fluorescence polarization assay | actives 0.056% (n = 200,000) | inhibition, % (no concentration beside the values); in the data active means inhibition above about 50%
HSV augment = enhancers of HSV replication in host cells, fold increase, host cell viability; maximum fold increase; actives 0.005% (n = 220,000); HSV replication augmentation in cells; in the data active means maximum fold increase above about 1.5; tested in PC3 cells
NCF1 inh = p47phox/p22phox peptide binding inhibitors, primary screen, biochemical, uHTS, NADPH oxidase regulatory subunit; Neutrophil cytosol factor 1 (Homo sapiens), P14598; fluorescence polarization, 2 h; inhibition, % at 24.7 µM; actives 0.53% (n = 220,000);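 active means inhibition above about 30%, limit read from the data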;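 further: 0% = p47phox with labelled peptide and 100% = labelled peptide alone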
ABCG2 inh = ABCG2 efflux pump inhibitors, primary screen, multiplex with ABCB1, IgMXP3 cells, flow cytometry; Broad substrate specificity ATP-binding cassette transporter ABCG2 (Homo sapiens), Q9UNQ0; JC-1 efflux; inhibition, % at 6.6 µM; actives 0.1% (n = 190,000); AID 1325, 2008;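 active means inhibition above 80%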;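 further: 0% = DMSO and 100% = nicardipine control wells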
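Measure – % inhibition of efflux relative to nicardipine and DMSO · Test system – ABCG2 IgMXP3 and barcoded ABCB1 CCRF-Adr cell mix · Control set – nicardipine as high control, DMSO as low control · Compound – one concentration, 6.6 µM final · Signal – flow cytometry of retained JC-1 fluorescence · Timing – 10 min exposure at 25 °C with rotation, no wash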
ABCB1 block = ABCB1 efflux pump inhibitors, primary screen, cell-based, multiplex, flow cytometry, ABCG2 counter-screen. inhibition, % at 6.6 µM. ATP-dependent translocase ABCB1 (Homo sapiens), P08183. actives 0.067% (n = 190,000). CCRF-Adr cells, JC-1 efflux. AID 1326, 2008; in the data active means inhibition above about 40%;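 further: 0% = vehicle and 100% = reference inhibitor; higher value means more JC-1 retained so stronger ABCB1 efflux block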
PHOSPHO1 block = PubChem AID 1565. Phosphoethanolamine/phosphocholine phosphatase (Homo sapiens), Q8TCT1. recombinant PHOSPHO1, absorbance phosphatase assay. inhibition, % at 13.3 µM. actives 1.1% (n = 290,000); in the data active means inhibition above about 60%
Target sequence (Q8TCT1 whole entry, looked up): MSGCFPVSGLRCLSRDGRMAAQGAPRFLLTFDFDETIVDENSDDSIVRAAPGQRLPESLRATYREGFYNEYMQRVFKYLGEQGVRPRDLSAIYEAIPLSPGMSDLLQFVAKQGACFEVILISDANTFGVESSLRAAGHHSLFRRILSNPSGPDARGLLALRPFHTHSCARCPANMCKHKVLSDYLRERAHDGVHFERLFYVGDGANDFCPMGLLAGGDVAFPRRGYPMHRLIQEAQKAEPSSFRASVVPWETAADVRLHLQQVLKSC
* marks the source's active call; other numbers are inactive results; i = inactive; · = no result shown; + = active, no number.

SMILES | PKD1 inh | HSV augment | NCF1 inh | ABCG2 inh | ABCB1 block | PHOSPHO1 block
Cn1c(SCC(=O)Nc2cc(=O)n(C)c(=O)n2C)nnc1C12CC3CC(CC(C3)C1)C2 | · | · | · | · | · | 61*
O=C(NCc1ccccc1)C(=O)NCC(c1ccco1)N1CCN(c2ccccc2F)CC1 (stereo not drawn) | 7 | i | 59* | -1 | 0 | 46
CCOC(=O)c1c(C2COc3ccccc3O2)csc1NC(=O)c1ccco1 (stereo not drawn) | 3 | i | -28 | 1 | 0 | 86*
CC(CC(=O)NCCc1ccc(Cl)cc1)S(=O)(=O)c1ccc2c(c1)NC(=O)CO2 (stereo not drawn) | · | · | · | · | · | 48
Cc1ccc(C)c(NS(=O)(=O)c2ccc3c(c2)NC(=O)CCS3)c1 | · | · | · | · | · | 28
CCOC(=O)CC(=O)CSc1ccc2nnc(-c3ccc(C)cc3)n2n1 | -3 | i | -2 | 2 | 0 | 68*
Clc1ccc(Cl)c(-c2nn3c(COc4ccccc4)nnc3s2)c1 | 2 | i | -4 | -1 | -1 | 52
CCC(C)N1CC(C(=O)O)CC1=O (stereo not drawn) | -8 | i | 47* | 1 | 0 | 13
CCC(c1nnnn1C1CCCCC1)N1CCN(C(=O)c2ccco2)CC1 (stereo not drawn) | · | · | · | · | · | 14
CC(C)(C)c1ccc(-c2n[nH]c(=S)n2-c2ccccc2)cc1 | · | · | · | · | · | -129
Nc1nc(-c2cccnc2)nn1C(=O)c1ccc(F)cc1 | -1 | i | · | 5 | 1 | 24
CC(C)Cc1cc(CN2CCC(CO)(Cc3cccc(C(F)(F)F)c3)CC2)[nH]n1 | -2 | i | + | 6 | 1 | -13
COc1cnn(-c2ccc(C)cc2)c(=O)c1SCc1ccccc1 | -8 | i | -3 | 35 | 1 | 81*
CC1(C)Cc2ccccc2-c2n[nH]c(=S)n21 | 9 | i | -1 | 3 | 1 | 96*
Cc1nc(CNC(=O)CC2C(=O)NCCN2Cc2ccc(F)cc2)cs1 (stereo not drawn) | · | · | · | · | · | 66*
Cc1cc(C(=O)CSc2nnc(-c3ccco3)o2)c(C)n1-c1ccc2c(c1)OCCO2 | -16 | i | -30 | 2 | 1 | 92*
Cc1ccc(SCC2(O)CCN(C(=O)c3ccc(Cl)cc3)CC2)cc1 | 1 | i | -14 | 1 | 1 | 62*
CCOc1ccc(NC(=O)/C=C/c2ccccc2)c([N+](=O)[O-])c1 | -10 | i | -9 | 1 | 0 | -11
CC(OC(=O)c1cc(S(=O)(=O)N2CCOCC2)ccc1F)C(=O)NC1CCCCC1C (stereo not drawn) | · | · | · | · | · | 51
OCc1ccccc1N=c1ssnc1Cl | -8 | i | -1 | 1 | 0 | 91*
S=c1nc(-c2ccc(Cl)cc2)[nH][nH]1 | · | i | 2 | · | · | 28
CS(=O)(=O)N1CCN(c2ccc([N+](=O)[O-])c(NCCN3CCOCC3)c2)CC1 | -5 | · | 144* | 3 | 0 | -13
C[n+]1cnn2c1SCC1(COC1)C2 | 4 | i | -4 | 0 | 0 | 92*
COc1ccccc1NC(=O)Cn1c(=O)n(CCc2c[nH]c3ccccc23)c(=O)c2cccnc21 | -5 | · | -33 | -1 | 0 | -9
c1ccc(-c2nnc(SCc3nc4ccccc4[nH]3)n2Cc2ccco2)cc1 | -3 | i | -17 | 4 | 1 | 96*
SMILES | PKD1 inh | HSV augment | NCF1 inh | ABCG2 inh | ABCB1 block | PHOSPHO1 block
COc1cccc(CNC(=O)CCC2CCCN(Cc3ccc4c(c3)CCO4)C2)c1 (stereo not drawn) | · | i | 1 | · | · | 17
COc1nc(NCCc2ccc(OC)c(OC)c2)nc(Nc2ccccc2)n1 | · | · | · | · | · | 62*
CCc1ccc(-n2c(SCC(=O)c3ccc4c(c3)NC(=O)CO4)nc3ccccc3c2=O)cc1 | 4 | i | 12 | 2 | 0 | 60*
CCOC(=O)N1CCN(C(=O)CSc2ccc(-c3ccc(OC)cc3)nn2)CC1 | -6 | i | -2 | 2 | 1 | 68*
COc1cccc(C(=O)NC2CC3CCCC(C2)N3CC(=O)Nc2ccccc2)c1 (stereo not drawn) | -10 | i | 58* | 4 | 3 | 33
CCCCNC(=O)CCCCn1c(=S)[nH]c2c([nH]c3ccc(OC)cc32)c1=O | 11 | i | 5 | -2 | 0 | -42
